Assay results of several laboratories.
Each line is one published result; the experiments were not run side by side.
Target: Ephrin type-A receptor 2 (EPHA2, Homo sapiens, UniProt P29317)

SMILES | observed | action | technique | tested at | measurement | value
CC(C)(C)c1nc2c(s1)c1nc(N)ncc1c1ccc(NS(=O)(=O)c3c(F)cccc3F)c(F)c12 | enzyme activity | inhibitor | radiometric | 1 µM | remaining activity | 109%
Cc1ccc(NC(=O)c2ccc(C)c(C(F)(F)F)c2)cc1C#Cc1nn(C2CCC(O)CC2)c2ncnc(N)c12 (stereo not shown) | cell-free assay |  |  | 10 µM | remaining signal | -3%
CC/C(=N\NC(=O)NCc1cccc(O)c1)c1ccc(O)c(C)c1O | enzyme activity | inhibitor |  | 0.1 µM | inhibition | 3.9%
COc1cc2ncnc(Nc3ccc(Oc4ccccc4)cc3C)c2cc1OC | enzyme activity | inhibitor |  | 1 µM | inhibition | 2%
CNC(=O)c1cc(Oc2ccc(NC(=O)Nc3ccc(Cl)c(C(F)(F)F)c3)cc2)ccn1 | enzyme activity | inhibitor |  | 10 µM | inhibition | 96%
COc1cc(Cl)c(C(=O)N[C@@H](CN[C@H]2CC[C@@H](N)CC2)Cc2ccc(C#N)cc2)cc1-c1ccc(CN[C@H](C)c2ccc(C)cc2)o1 | enzyme activity | inhibitor |  | 1 µM | remaining activity | 93%
CS(=O)(=O)Nc1cccc(-c2csc(NC(=O)CSc3nc4nccnc4c(=O)n3CCc3ccccc3)n2)c1 | enzyme activity | inhibitor |  | 10 µM | inhibition | 9%
CC1=C(C#N)[C@@H](c2ccc3[nH]nc(C)c3c2)C(C#N)=C(c2ccc(Cl)cc2)N1 | cell-free assay |  | competition with immobilised ligand | 1 µM | remaining binding | 100%
Cc1ccc(Nc2nccc(N(C)c3ccc4c(C)n(C)nc4c3)n2)cc1S(N)(=O)=O | enzyme activity | inhibitor |  | 10 µM | inhibition | 43%
CSc1nc(C)c(-c2ccnc(Nc3ccc(N4CCOCC4)cc3)c2)[nH]1 | cell-free assay | inhibitor |  | 10 µM | inhibition | 17.1%
Cc1cc(-n2nc(Cc3cc(F)cc(C(F)(F)F)c3)nc2C)ccc1C(N)=O | cell-free assay |  | competition with immobilised ligand | 1 µM | remaining binding | 100%
FC(F)c1nc2ccccc2n1-c1nc(N2CCOCC2)nc(N2CCOCC2)n1 | enzyme activity | inhibitor |  | 10 µM | remaining activity | 106%
C[C@@H]1CCN(C(=O)CC#N)C[C@@H]1N(C)c1ncnc2[nH]ccc12 | cell-free assay |  |  | 0.5 µM | remaining signal | 95.8%
CCN(CC)CCNC(=O)c1c(C)[nH]c(/C=C2\C(=O)Nc3ccc(F)cc32)c1C | enzyme activity | inhibitor |  | 0.3 µM | inhibition | -12%
CC(C)(O)[C@H]1CC[C@H](Nc2ccc3ncc(-c4cccc(C(F)(F)F)c4)n3n2)CC1 | enzyme activity | inhibitor |  | 1 µM | remaining activity | 93.9%
Cc1ccc(C(=O)NCc2ccsc2)cc1C#Cc1cn(C(C)C)c2ncnc(N)c12 | enzyme activity | inhibitor |  | 1 µM | activity vs control | 2%

SMILES | observed | action | technique | tested at | measurement | value
O=C(Nc1cnc(Oc2ccc(F)cc2)nc1)N1CCc2ncccc2[C@@H]1c1ccc(F)cc1 | cell-free assay |  | competition with immobilised ligand | 1 µM | remaining binding | 99%
Cc1sc(C(=O)NC2COC2)cc1-n1cc(NC(=O)Nc2c(F)cccc2Cl)cn1 | enzyme activity | inhibitor |  | 10 µM | remaining activity | 102%
CCc1ccccc1C(=O)Nc1n[nH]c2c(C)c(F)c(C3C(C#N)=C(C)N(C)C(C)=C3C#N)cc12 | cell-free assay |  | competition with immobilised ligand | 1 µM | remaining binding | 61%
Nc1ncnc2occ(-c3ccc(NC(=O)Nc4cc(C(F)(F)F)ccc4F)cc3)c12 | cell-free assay |  |  | 20 µM | remaining signal | 0%
C[C@@H]1CN(c2cc(-c3nn(C)c4ccc(OC5(C)CC5)cc34)ncn2)C[C@H](C)O1 | cell-free assay |  | competition with immobilised ligand | 1 µM | remaining binding | 100%
COc1ccc(COc2ccc(Cc3cnc(N)nc3N)cc2OC)cc1 | cell-free assay |  |  | 0.5 µM | remaining signal | 107%
CN(c1ccnc(CNc2nc(Nc3ccc4c(c3)CC(=O)N4)ncc2C(F)(F)F)n1)S(C)(=O)=O | cell-free assay |  | competition with immobilised ligand | 1 µM | remaining binding | 80%
COc1cc(Nc2cnc(C#N)c(O[C@H](C)CN(C)C)n2)ncc1-c1cnn(C)c1 | enzyme activity | inhibitor | radiometric | 1 µM | remaining activity | 59%
N#CC1(c2ccccn2)CCN(Cc2cc(C(=O)N3CCCC3)c(=O)n3ccccc23)CC1 | cell-free assay |  | competition with immobilised ligand | 1 µM | remaining binding | 86%
C#Cc1cccc(Nc2ncnc3cc(OCCOC)c(OCCOC)cc23)c1 | cell-free assay |  |  | 0.5 µM | remaining signal | 91.3%
CCN(CC)c1ccc(C2=NNC(=O)CC2C)cc1[N+](=O)[O-] (stereo not shown) | enzyme activity | inhibitor |  | 10 µM | remaining activity | 97%
Nc1nc(NC2CCCCC2)sc1C(=O)c1ccccc1 | enzyme activity | inhibitor |  | 10 µM | remaining activity | 110%
CCCOc1ccc(OC)c(F)c1C(=O)c1ccc(C(=O)N[C@@H]2CNC[C@H]2NC(=O)c2ccc3[nH]ncc3c2)cc1 | enzyme activity | inhibitor |  | 10 µM | remaining activity | 69%
O=C1NC(c2ccccn2)Sc2ccccc21 (stereo not shown) | cell-free assay |  | competition with immobilised ligand | 1 µM | remaining binding | 100%
Nc1nc(Nc2ccccc2)sc1C(=O)c1c(F)cccc1F | enzyme activity | inhibitor |  | 10 µM | remaining activity | 71%
